Measurements collected from several papers.
Each line is one published result; the experiments were not run side by side.
SCN1A: Sodium channel protein type 1 subunit alpha (SCN1A, Homo sapiens, UniProt P35498)
RIPK2: Receptor-interacting serine/threonine-protein kinase 2 (RIPK2, Homo sapiens, UniProt O43353)

Cc1nnc(SCC2=C(C(=O)O)N3C(=O)[C@@H](NC(=O)Cn4cnnn4)[C@H]3SC2)s1  inhibition (SCN1A; ion current, inhibitor, patch clamp; 30 µM): 7.45%
Cc1cc([C@@H](C)Nc2ccccc2C(=O)O)c2nc(N3CCC(F)(F)CC3)c(C#N)c(=O)n2c1  remaining binding (High affinity nerve growth factor receptor (NTRK1, Homo sapiens, UniProt P04629); binding, competition with immobilised ligand; 10 µM): 97%
C=CC(=O)N1CCC(COCC(=O)N2CCN(c3nc(-c4cnc(N)nc4C(F)F)nc(N4CCOC[C@@H]4C)n3)CC2)CC1  remaining binding (RIPK2; binding, competition with immobilised ligand; 1 µM): 95%
Nc1c(Br)cc(Br)cc1CN[C@H]1CC[C@H](O)CC1  inhibition (SCN1A; ion current, inhibitor, patch clamp; 10 µM): 33.3%
CNc1ncc2c(/C=C/C(=O)N3CCC(OC)CC3)nn(Cc3cccc(C(F)(F)F)c3)c2n1  remaining activity (RIPK2; enzyme activity, inhibitor, radiometric; 1 µM): 87%
C[C@H]1O[C@H](O[C@H]2[C@H](O)[C@@H](O)[C@@H](O[C@H]3[C@H](O)[C@@H](O)C(O)O[C@@H]3CO)O[C@@H]2CO)[C@H](O)[C@@H](O)[C@@H]1N[C@H]1C=C(CO)[C@@H](O)[C@H](O)[C@H]1O (stereo partly drawn)  inhibition (Alpha-glucosidase MAL12 (MAL12, Saccharomyces cerevisiae S288c, UniProt P53341); enzyme activity, inhibitor, absorbance; 1000 µg/mL): 80.6%
CC(=O)c1c(C)c2cnc(Nc3ccc(N4CCNCC4)cn3)nc2n(C2CCCC2)c1=O  activity vs control (Cyclin-dependent kinase 5, with p25 (CDK5, Homo sapiens, UniProt Q00535); enzyme activity, inhibitor, ADP detection; 1 µM): 97%
COc1cc(-c2cncc3c2CN(C)Cc2cc(N4CCNCC4)ccc2-3)cc(OC)c1OC  remaining activity (Focal adhesion kinase 1 (PTK2, Homo sapiens, UniProt Q05397); enzyme activity, inhibitor; 1 µM): 102%
O=C1NC(=O)C(c2ccccc2)(c2ccccc2)N1  inhibition (SCN1A; ion current, inhibitor, patch clamp; 3 µM): 0.654%
